The source made the active and inactive calls. No cut-off for these calls is given here.
Key:
Assay type in all cases: functional
[1] = Anticancer activity against human NCI-ADR-RES cells
Method in brief: (§1)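 NCI 60 human cancer cell line panel, multiple-dose testing at five concentrations (10^-4, 10^-5, 10^-6, 10^-7 and 10^-8 M). Dose-response curves plot cytotoxic effect against log10 of drug concentration for each cell line. GI50 is the molar concentration giving 50% growth inhibition; LC50 is the concentration killing 50% of cells.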

[2] = Anticancer activity against human OVCAR5 cells; method in brief: as §1
HL-60(TB) = experiment: Anticancer activity against human HL-60(TB) cells; method in brief: as §1
T47D = experiment: Anticancer activity against human T47D cells
Method in brief: (§2)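 NCI 60 human tumour cell line screen. A single-concentration pre-screen was run at 10^-5 M. Compounds selected from it were then tested at five concentrations, 10^-4 to 10^-8 M. Dose-response curves plotted cytotoxic effect against log10 of the drug concentration for each cell line. GI50 is the molar concentration giving 50% growth inhibition, and LC50 the concentration killing 50% of cells.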

[3] = Anticancer activity against human OVCAR3 cells; method in brief: as §1
TK-10 = experiment: Anticancer activity against human TK10 cells; method in brief: as §2
[4] = Anticancer activity against human HCT116 cells; method in brief: as §1
SK-MEL-28 = experiment: Anticancer activity against human SK-MEL-28 cells; method in brief: as §1
[5] = Anticancer activity against human RPMI8226 cells; method in brief: as §1
ACHN = experiment: Anticancer activity against human ACHN cells; method in brief: as §1
CAKI-1 = experiment: Anticancer activity against human CAKI-1 cells; method in brief: as §1
[6] = Anticancer activity against human Hs 578T cells; method in brief: as §1
SK-MEL-2 = experiment: Anticancer activity against human SK-MEL-2 cells; method in brief: as §1
MCF7 = experiment: Anticancer activity against human MCF7 cells; method in brief: as §1
NCI-H322M = experiment: Anticancer activity against human NCI-H322M cells after 48 hrs; method in brief: as §1
[7] = Anticancer activity against human UACC257 cells; method in brief: as §2
UACC-62 = experiment: Anticancer activity against human UACC62 cells; method in brief: as §2
SK-MEL-5 = experiment: Anticancer activity against human SK-MEL-5 cells; method in brief: as §1
SN12C = experiment: Anticancer activity against human SN12C cells; method in brief: as §1
[8] = Anticancer activity against human UO31 cells; method in brief: as §2
IGROV-1 = experiment: Anticancer activity against human IGROV1 cells; method in brief: as §1
[9] = Anticancer activity against human HCT15 cells; method in brief: as §1
KM12 = experiment: Anticancer activity against human KM12 cells; method in brief: as §1
HOP-62 = experiment: Anticancer activity against human HOP62 cells; method in brief: as §1
NCI-H23 = experiment: Anticancer activity against human NCI-H23 cells; method in brief: as §1
HCC 2998 = experiment: Anticancer activity against human HCC2998 cells; method in brief: as §1
[10] = Anticancer activity against human MOLT4 cells; method in brief: as §1
SNB-19 = experiment: Anticancer activity against human SNB19 cells; method in brief: as §1
[11] = Anticancer activity against human SF539 cells; method in brief: as §1
MDA-MB-468 = experiment: Anticancer activity against human MDA-MB-468 cells; method in brief: as §1
K562 = experiment: Anticancer activity against human K562 cells; method in brief: as §1
NCI-H226 = experiment: Anticancer activity against human NCI-H226 cells; method in brief: as §1
CCRF-CEM = experiment: Anticancer activity against human CCRF-CEM cells; method in brief: as §1
A549 = experiment: Anticancer activity against human A549 cells; method in brief: as §1
[12] = Anticancer activity against human SKOV3 cells; method in brief: as §1
[13] = Anticancer activity against human SF295 cells; method in brief: as §1
NCI-H460 = experiment: Anticancer activity against human NCI-H460 cells; method in brief: as §1
U-251 = experiment: Anticancer activity against human U251 cells; method in brief: as §2
Malme-3M = experiment: Anticancer activity against human MALME-3M cells; method in brief: as §1
[14] = Anticancer activity against human LOXIMVI cells; settings: LOX IMVI; method in brief: as §1
SR = experiment: Anticancer activity against human SR cells; method in brief: as §2
[15] = Anticancer activity against human BT549 cells; method in brief: as §1
MDA-MB-435 = experiment: Anticancer activity against human MDA-MB-435 cells; method in brief: as §1
[16] = Anticancer activity against human PC3 cells; method in brief: as §1
DU-145 = experiment: Anticancer activity against human DU145 cells after 48 hrs; settings: DU-145, 48 h; method in brief: as §1
M14 = experiment: Anticancer activity against human M14 cells; method in brief: as §1
SNB-75 = experiment: Anticancer activity against human SNB75 cells; method in brief: as §2
A498 = experiment: Anticancer activity against human A498 cells; method in brief: as §1
[17] = Anticancer activity against human COLO205 cells; method in brief: as §1
[18] = Anticancer activity against human OVCAR4 cells; method in brief: as §1
NCI-H522 = experiment: Anticancer activity against human NCI-H522 cells; method in brief: as §1
RXF 393 = experiment: Anticancer activity against human RXF393 cells; method in brief: as §1
HT-29 = experiment: Anticancer activity against human HT-29 cells; method in brief: as §1
SF-268 = experiment: Anticancer activity against human SF268 cells; method in brief: as §1
MDA-MB-231 = experiment: Anticancer activity against human MDA-MB-231 cells; method in brief: as §1
SW-620 = experiment: Anticancer activity against human SW620 cells; method in brief: as §2
[19] = Anticancer activity against human OVCAR8 cells; method in brief: as §1
786-0 = experiment: Anticancer activity against human 786-0 cells; method in brief: as §1
[20] = read-out: LC50 (the source's name)

C/C1=C\CC[C@@]2(C)O[C@@H]2[C@H]2OC(=O)C(Cn3ccnc3I)[C@@H]2CC1 (stereo partly specified)
GI50 [1]: 31.2 µM
CC50 [1, 20]: > 100 µM
GI50 ([2]; OVCAR-5): 13.7 µM
CC50 ([2]; OVCAR-5, read-out: LC50 (the source's name)): 52.5 µM
GI50 (HL-60(TB)): 6.9 µM
CC50 (HL-60(TB); [20]): 77.5 µM
GI50 (T47D): 9.88 µM
CC50 (T47D; [20]): 54.3 µM
GI50 ([3]; OVCAR-3): 6.85 µM
CC50 ([3]; OVCAR-3, read-out: LC50 (the source's name)): 50.8 µM
GI50 (TK-10): inactive
LC50 (TK-10): inactive
GI50 ([4]; HCT-116): 11.8 µM
CC50 ([4]; HCT-116, read-out: LC50 (the source's name)): 49 µM
GI50 (SK-MEL-28): 16.1 µM
CC50 (SK-MEL-28; [20]): 73 µM
GI50 ([5]; RPMI-8226): 17 µM
CC50 ([5]; RPMI-8226, read-out: LC50 (the source's name)): > 100 µM
GI50 (ACHN): 10.5 µM
CC50 (ACHN; [20]): 47.4 µM
GI50 (CAKI-1): 6.61 µM
CC50 (CAKI-1; [20]): 49.5 µM
GI50 [6]: 21.3 µM
CC50 [6, 20]: > 100 µM
GI50 (SK-MEL-2): 18.6 µM
CC50 (SK-MEL-2; [20]): 66.1 µM
GI50 (MCF7): 9.79 µM
CC50 (MCF7; [20]): > 100 µM
GI50 (NCI-H322M): 61.3 µM
CC50 (NCI-H322M; [20]): > 100 µM
GI50 ([7]; UACC-257): 12 µM
CC50 ([7]; UACC-257, read-out: LC50 (the source's name)): 53.9 µM
GI50 (UACC-62): inactive
LC50 (UACC-62): inactive
GI50 (SK-MEL-5): 18.5 µM
LC50 (SK-MEL-5): 95.6 µM
GI50 (SN12C): 17.7 µM
CC50 (SN12C; [20]): 84.1 µM
GI50 ([8]; UO-31): 10.8 µM
CC50 ([8]; UO-31, read-out: LC50 (the source's name)): 50 µM
GI50 (IGROV-1): 20 µM
CC50 (IGROV-1; [20]): 75.6 µM
GI50 ([9]; HCT-15): 10.7 µM
CC50 ([9]; HCT-15, read-out: LC50 (the source's name)): 55.6 µM
GI50 (KM12): 43.2 µM
CC50 (KM12; [20]): > 100 µM
GI50 (HOP-62): 47.4 µM
CC50 (HOP-62; [20]): > 100 µM
GI50 (NCI-H23): 23.7 µM
CC50 (NCI-H23; [20]): > 100 µM
GI50 (HCC 2998): inactive
LC50 (HCC 2998): inactive
GI50 ([10]; MOLT-4): 19.6 µM
CC50 ([10]; MOLT-4, read-out: LC50 (the source's name)): 97.9 µM
GI50 (SNB-19): > 100 µM
CC50 (SNB-19; [20]): > 100 µM
GI50 ([11]; SF-539): 16.7 µM
CC50 ([11]; SF-539, read-out: LC50 (the source's name)): 60.8 µM
GI50 (MDA-MB-468): 11.1 µM
LC50 (concentration killing 50% of cells) (MDA-MB-468): 60.4 µM
GI50 (K562): 7.36 µM
CC50 (K562; [20]): 90 µM
GI50 (NCI-H226): 15.4 µM
CC50 (NCI-H226; [20]): 62.3 µM
GI50 (CCRF-CEM): 6.13 µM
CC50 (CCRF-CEM; [20]): 79.6 µM
GI50 (A549): 19.8 µM
CC50 (A549; [20]): > 100 µM
GI50 ([12]; SK-OV-3): 47.3 µM
CC50 ([12]; SK-OV-3, read-out: LC50 (the source's name)): > 100 µM
GI50 ([13]; SF-295): 32.1 µM
CC50 ([13]; SF-295, read-out: LC50 (the source's name)): > 100 µM
GI50 (NCI-H460): 30.1 µM
CC50 (NCI-H460; [20]): > 100 µM
GI50 (U-251): 36.7 µM
CC50 (U-251; [20]): > 100 µM
GI50 (Malme-3M): 10.9 µM
CC50 (Malme-3M; [20]): 62.7 µM
GI50 [14]: 14.9 µM
CC50 [14, 20]: 60.9 µM
GI50 (SR): 13.6 µM
CC50 (SR; [20]): > 100 µM
GI50 ([15]; BT-549): 15.9 µM
CC50 ([15]; BT-549, read-out: LC50 (the source's name)): 55.3 µM
GI50 (MDA-MB-435): 13.8 µM
CC50 (MDA-MB-435; [20]): 59.5 µM
GI50 ([16]; PC-3): 23.1 µM
CC50 ([16]; PC-3, read-out: LC50 (the source's name)): 100 µM
GI50 (DU-145): 18.8 µM
CC50 (DU-145; [20]): 68.3 µM
GI50 (M14): 16.5 µM
CC50 (M14; [20]): 65.6 µM
GI50 (SNB-75): 19.3 µM
CC50 (SNB-75; [20]): > 100 µM
GI50 (A498): 45.2 µM
CC50 (A498; [20]): > 100 µM
GI50 ([17]; COLO 205): 14.5 µM
CC50 ([17]; COLO 205, read-out: LC50 (the source's name)): 58.8 µM
GI50 ([18]; OVCAR-4): 13.2 µM
CC50 ([18]; OVCAR-4, read-out: LC50 (the source's name)): 60 µM
GI50 (NCI-H522): 1710 nM
CC50 (NCI-H522; [20]): 6.34 µM
GI50 (RXF 393): inactive
LC50 (RXF 393): inactive
GI50 (HT-29): 17.6 µM
CC50 (HT-29; [20]): 61.5 µM
GI50 (SF-268): 23 µM
CC50 (SF-268; [20]): > 100 µM
GI50 (MDA-MB-231): 16.4 µM
LC50 (concentration killing 50% of cells) (MDA-MB-231): 59.6 µM
GI50 (SW-620): 11.4 µM
CC50 (SW-620; [20]): 62.8 µM
GI50 ([19]; OVCAR-8): 16.6 µM
CC50 ([19]; OVCAR-8, read-out: LC50 (the source's name)): 59.9 µM
GI50 (786-0): 14.3 µM
CC50 (786-0; [20]): 53 µM
